Assay outcomes (PubChem)
IMP-1 inh: IMP-1 metallo-beta-lactamase inhibitors, primary screen, biochemical, epi-absorbance readout, Pseudomonas aeruginosa enzyme; metallo-beta-lactamase IMP-1 (Pseudomonas aeruginosa); purified IMP-1, nitrocefin hydrolysis, epi-absorbance fluorescence; inhibition, % at 5.6 µM; hit rate 0.45% among 290,000;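 active means inhibition above the mean plus 3 SD of all compounds in the same screening run, cut at about 4.5% in these data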
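System: purified IMP-1; amount: IMP-1 0.2 nM before substrate addition; compound: single dose, 5.6 µM; times: 25 °C, 15 min preincubation, 25 min reaction; signal: Epi-absorbance via hydrolysed-nitrocefin quenching of white-plate fluorescence, 480/530 nm, EDTA stop; benchmarks: DMSO with and without IMP-1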
sPLA2-III inh: human group III sPLA2 inhibitors, primary screen, biochemical, QFRET, BODIPY PC-A2 liposome substrate; Group 3 secretory phospholipase A2 (Homo sapiens), Q9NZ20; QFRET BODIPY PC-A2 liposome hydrolysis, fluorescence; inhibition, % at 12.2 µM; hit rate 0.56% among 370,000; AID 743126, 2013;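 active means inhibition above mean plus 3 SD of compounds lying within the high and low control bounds, cut at about 19% in these data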
Target sequence (Q9NZ20 whole entry, looked up): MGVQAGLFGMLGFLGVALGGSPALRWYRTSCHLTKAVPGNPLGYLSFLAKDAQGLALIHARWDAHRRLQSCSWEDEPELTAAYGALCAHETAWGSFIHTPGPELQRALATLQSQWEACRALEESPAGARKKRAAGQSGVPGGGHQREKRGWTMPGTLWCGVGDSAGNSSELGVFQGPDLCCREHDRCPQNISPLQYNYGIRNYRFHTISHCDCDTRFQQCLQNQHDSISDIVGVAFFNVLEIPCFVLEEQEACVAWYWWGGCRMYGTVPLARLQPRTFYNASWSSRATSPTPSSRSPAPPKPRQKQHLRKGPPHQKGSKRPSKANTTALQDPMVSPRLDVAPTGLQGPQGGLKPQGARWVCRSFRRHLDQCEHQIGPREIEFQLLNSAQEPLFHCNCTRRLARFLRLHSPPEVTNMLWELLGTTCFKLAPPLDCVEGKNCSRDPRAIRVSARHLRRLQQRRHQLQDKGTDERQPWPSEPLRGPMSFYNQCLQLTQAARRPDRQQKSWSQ
VIM-2 inhibitor: VIM-2 metallo-beta-lactamase inhibitors, primary screen, biochemical, epi-absorbance readout, Pseudomonas aeruginosa enzyme. inhibition, % at 5.6 µM. hit rate 0.89% among 290,000. purified VIM-2, nitrocefin hydrolysis, epi-absorbance fluorescence. AID 1527, 2009;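 active means inhibition above the mean of all tested compounds plus 3 SD, cutoff set per screening run, cut at about 7.5% in these data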;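 further: red hydrolysis product quenches plate fluorescence so inhibitors raise well fluorescence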
PfM18AAP inh: PfM18AAP inhibitors, malaria aminopeptidase, primary screen, biochemical, QFRET, recombinant enzyme; M18 aspartyl aminopeptidase (Plasmodium falciparum 3D7); H-Glu-NHMec fluorogenic cleavage; inhibition, % at 7.35 µM; hit rate 1.2% among 290,000; AID 1822, 2009;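 active means inhibition above the campaign mean inhibition over all tested compounds plus 3 SD, cut at about 28% in these data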
Large screens that a line does not name were inactive. Shown are actives, neighbours in structure and some others; about 2.4% of the full set was active somewhere.

CCCNC(=O)c1ccc(N2CCC3(CC2)CC(c2ccccc2)=NO3)c(N)c1	none
CC(=O)Oc1ccc(C(=O)Nc2ccc(C3(C#N)CCCC3)cc2)cc1	IMP-1 inh 12.4
CCC(C)NCCOc1ccc(Br)cc1 (stereo not given)	none
CNC(=O)c1c(C)[nH]c(=S)c(C#N)c1-c1ccco1	IMP-1 inh 18
Cc1nc(N[C@@H](Cc2c[nH]c3ccccc23)C(=O)O)c2oc3ccccc3c2n1	VIM-2 inhibitor 8.8
COc1ccccc1N1CCN(C(=O)CSc2nnc3c4ccccc4n(CC(=O)O)c3n2)CC1	none
COC(=O)c1cc(C(C)c2ccccc2O)n2ccccc12 (stereo not given)	none (no result: IMP-1 inh, VIM-2 inhibitor, PfM18AAP inh)
Cc1noc(C)c1S(=O)(=O)N(C)C[C@@H]1OCc2cnnn2CCCC(=O)N([C@@H](C)CO)C[C@H]1C	none (no result: IMP-1 inh, VIM-2 inhibitor, PfM18AAP inh)
CCCCn1c2c(c(=N)c3c1CCC3)CCC2	IMP-1 inh 4.8
O=C(c1cscn1)N1CCC(Oc2cccnc2)CC1	none (no result: IMP-1 inh, VIM-2 inhibitor, PfM18AAP inh)
COc1ccc(-c2csc(=NCCO)n2-c2ccccc2)cc1	none
COc1ccc(Nc2cc(C)nc3ncnn23)cc1Cl	VIM-2 inhibitor 9.4
CCOC(=O)N1CCN(C(=O)C[C@H]2C[C@@]3(C(=O)OC)C(=C[C@H](C(C)C)O[C@@H]3C3CC3)N(CCC3=CCCCC3)C2=O)CC1	none (no result: IMP-1 inh, VIM-2 inhibitor, PfM18AAP inh)
COc1ccc(NC(=O)N2CCC(N(C)CCC(C)C)CC2)cc1OC	none (no result: IMP-1 inh, VIM-2 inhibitor, PfM18AAP inh)
COc1ccc(NC(=O)c2sc(=O)n(Cc3ccc(F)c(Cl)c3)c2C)cc1OC	none (no result: IMP-1 inh, VIM-2 inhibitor, PfM18AAP inh)
Nc1sc(Cc2ccccc2)cc1C(=O)NC1CCCCC1	none (no result: IMP-1 inh, VIM-2 inhibitor, PfM18AAP inh)
Cc1c(CCC(=O)O)c(=O)oc2c(C)c3occ(-c4ccc(Br)cc4)c3cc12	IMP-1 inh 23.6
N#CC1=C(N)SC(N)=C(C#N)C1CCC1CCCCC1	PfM18AAP inh 32.0 (no result: sPLA2-III inh)
COc1cc(/C=C2/SC(=S)N(CC(=O)O)C2=O)ccc1OCC(=O)Nc1ccc(C)c(C)c1	IMP-1 inh 7.5
CCOC(=O)C1(C)C=C(Nc2ccc(O)cc2)C(=O)N1c1ccc(O)cc1 (stereo not given)	PfM18AAP inh 34
CC(c1c[nH]c2ccccc12)c1c[nH]c2ccc(Br)cc12 (stereo not given)	none (no result: IMP-1 inh, VIM-2 inhibitor, PfM18AAP inh)
CC(C)(C)NC(=O)C(c1cccnc1)N(C(=O)c1cnc[nH]1)c1ccc(C(C)(C)C)cc1 (stereo not given)	none (no result: IMP-1 inh, VIM-2 inhibitor, PfM18AAP inh)
NC(=O)c1cc(-c2csc(NCCc3ccccc3)n2)ccc1O	IMP-1 inh 5.0
CCOC(=O)C1CCCN(C2=NC(=O)/C(=C/c3ccc(OC)cc3OC)S2)C1 (stereo not given)	PfM18AAP inh 28
O=C(O)CC/C(=C\c1ccc(N2CCOCC2)c([N+](=O)[O-])c1)c1nc2ccccc2s1	none
O=C(c1cc2ccccc2oc1=O)N(Cc1ccc2c(c1)OCO2)Cc1ccco1	IMP-1 inh 6.5
O=C(Nc1nccs1)C1CCCN(S(=O)(=O)c2cccnc2)C1 (stereo not given)	IMP-1 inh 4.8
C/C(=N\NC(=O)C(N)=O)c1cccc([N+](=O)[O-])c1	IMP-1 inh 15.5
C=C1c2cccc(O)c2C(O)=C2C(=O)[C@]3(O)C(O)=C(C(N)=O)C(=O)[C@@H](N(C)C)[C@@H]3[C@@H](O)[C@H]12	VIM-2 inhibitor 8.6
COc1cccc(C(=O)Nn2cnnc2)c1	PfM18AAP inh 30
CCOC(=O)Cn1nnnc1C(C(C)C)N(Cc1cccs1)Cc1cc2cc(C)ccc2[nH]c1=O (stereo not given)	PfM18AAP inh 31
Cc1c(OCC(=O)NCCCN2CCOCC2)ccc2c(-c3ccccc3)cc(=O)oc12	none
COc1ccc(/C=C2/CN(Cc3ccc(OC)cc3OC)C3=N[C@H](c4ccccc4)CC(=O)N32)cc1	none (no result: IMP-1 inh, VIM-2 inhibitor, PfM18AAP inh)
S=C(N/N=C/c1ccc(Br)cc1)N1CCCCC1	none
Cc1[nH]c(-c2ccc(F)cc2)cc1C(=O)N1CCN(c2cccc(Cl)c2)CC1	none
C[C@@H]1ON(C)[C@H]2C[C@H]3c4[nH]c5c(-c6ccccc6F)cccc5c4CCN3C[C@@H]12	none (no result: IMP-1 inh, VIM-2 inhibitor, PfM18AAP inh)
O=S(=O)(Nc1nc2ccccc2[nH]1)c1ccc2ccccc2c1	none (no result: sPLA2-III inh)
C=CCn1c(-c2csc(-c3ccccc3)n2)n[nH]c1=S	none
COc1cccc(-c2nc(-c3ccc4c(c3)-c3ccccc3S4(=O)=O)c(-c3ccccc3)[nH]2)c1OC	IMP-1 inh 4.8
C/C(=N\S(=O)(=O)c1ccc(C)cc1)NC(=S)Nc1ccc(C)cc1	none
CCOC(=O)CC[C@@]1(C(=O)OCC)C[C@@H](CC(=O)N2CCN(C(=O)c3ccco3)CC2)C(=O)N2CCCC=C21	none (no result: IMP-1 inh, VIM-2 inhibitor, PfM18AAP inh)
O=C(O)COc1ccccc1/C=C1\SC(=S)N(/N=C/c2ccccc2O)C1=O	PfM18AAP inh 33
